Assay results: publication PMC7141409 (Journal of biomolecular NMR, 2019)

What was measured:
[1] = chymotrypsin-based two-step assay; cited from earlier work
[2] = test system: ^15N-OsIAA11^72−125 (W104-P105 peptide bond); experiment: Nzz-exchange: catalyzed cis-trans exchange of W104-P105; format: biochemical, rice
Summary of the method: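 15N-labeled OsIAA11 72–125 substrate (800μM) with 16μM enzyme (LRT2 mutant or homolog) in NMR buffer (50mM KCl, 20mM KPO4, 3mM TCEP, 5mM NaN3, 0.1% protease inhibitor cocktail, pH=6.67). Protein concentrations were set by A280 using theoretical extinction coefficients. Nzz-exchange spectra were processed to give the observed cis-trans exchange rate (kexobs) of the W104-P105 bond with uncertainties.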

Substance: hCypA W121A: hCypA W121A mutant
- Catalytic activity on W-P substrate [1]: negligible catalytic activity

Substance: hCypA: human cyclophilin A [reference compound]
- Nzz exchange crosspeaks / activity ([2]; 16μM enzyme, 800μM OsIAA11^72–125): clear exchange crosspeaks
- Nzz-measured kexobs ([2]; 1H-15N Nzz exchange, 16μM enzyme, 800μM OsIAA11^72–125, NMR buffer pH=6.67): 0.69 ± 0.04 s⁻¹
- Activity relative to WT LRT2 on OsIAA11 ([2]; Nzz, % of WT LRT2 activity): 110%
